Reference: ChEMBL document CHEMBL4028907, “Semisynthesis and Biological Evaluation of Xanthone Amphiphilics as Selective, Highly Potent Antifungal Agents to Combat Fungal Resistance” (J Med Chem, 2017)
≈ marks a conversion by molar mass, not a printed value. Calls of active or inactive are those of the source. No cut-off for these calls is given here.

How the values were obtained:
Candida albicans [1] = experiment: Antifungal activity against Candida albicans ATCC 10231 after 24 hrs by two fold serial dilution method; assay type: functional; conditions: ATCC 10231, 24 h
Method in brief: (§1)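 Candida grown on Sabouraud dextrose agar at 35 °C for 24 h, adjusted to ~5×10^3 CFU/mL. Two-fold dilutions from 100 to 0.78 μg/mL in Sabouraud dextrose broth, incubated at 35 °C for 24 h. MIC is the lowest concentration inhibiting growth by eye and by OD600. CLSI-based with minor modifications.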

Candida albicans [2] = experiment: Antifungal activity against drug resistant Candida albicans DF2672R after 24 hrs by two fold serial dilution method; assay type: functional; method in brief: as §1
Candida albicans [3] = experiment: Antifungal activity against Candida albicans DF1976R after 24 hrs by two fold serial dilution method; assay type: functional; method in brief: as §1
Candida albicans [4] = experiment: Antifungal activity against Candida albicans ATCC90028 after 24 hrs by two fold serial dilution method; assay type: functional; conditions: ATCC90028, 24 h; method in brief: as §1
Candida albicans [5] = experiment: Antifungal activity against Candida albicans ATCC24433 after 24 hrs by two fold serial dilution method; assay type: functional; conditions: ATCC24433, 24 h; method in brief: as §1
Candida albicans [6] = experiment: Antifungal activity against Candida albicans ATCC11651 after 24 hrs by two fold serial dilution method; assay type: functional; conditions: ATCC11651, 24 h; method in brief: as §1
Fusarium solani [7] = experiment: Antifungal activity against Fusarium solani 52628 after 48 hrs by two fold serial dilution method; assay type: functional; conditions: Fusarium solani, 52628, 48 h
Method in brief: (§2)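 Moulds grown on potato dextrose agar, 30 °C, 4 days; inoculum adjusted to about 5×10^3 CFU/mL. Two-fold serial dilutions in RPMI-1640 broth, 100 to 0.78 μg/mL final, mixed with equal volume of cell suspension; incubated 30 °C, 48 h. MIC = lowest concentration inhibiting growth, judged visually and by OD530.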

Fusarium solani [8] = experiment: Antifungal activity against Fusarium solani 62877 after 48 hrs by two fold serial dilution method; assay type: functional; conditions: Fusarium solani, 62877, 48 h; method in brief: as §2
Fusarium solani [9] = experiment: Antifungal activity against Fusarium solani MYA3636 after 48 hrs by two fold serial dilution method; assay type: functional; conditions: MYA3636, 48 h; method in brief: as §2
Fusarium solani [10] = experiment: Antifungal activity against Fusarium solani 46492 after 48 hrs by two fold serial dilution method; assay type: functional; conditions: Fusarium solani, 46492, 48 h; method in brief: as §2
Aspergillus brasiliensis = experiment: Antifungal activity against Aspergillus brasiliensis TCC16404 after 48 hrs by two fold serial dilution method; assay type: functional; conditions: TCC16404, 48 h; method in brief: as §2
Aspergillus flavus [11] = experiment: Antifungal activity against Aspergillus flavus TCC 204304 after 48 hrs by two fold serial dilution method; assay type: functional; conditions: TCC 204304, 48 h; method in brief: as §2
Aspergillus flavus [12] = experiment: Antifungal activity against Aspergillus flavus TCC MYA3631 after 48 hrs by two fold serial dilution method; assay type: functional; conditions: TCC MYA3631, 48 h; method in brief: as §2
Aspergillus fumigatus [13] = experiment: Antifungal activity against Aspergillus fumigatus TCC MYA3626 after 48 hrs by two fold serial dilution method; assay type: functional; conditions: TCC MYA3626, 48 h; method in brief: as §2
Aspergillus fumigatus [14] = experiment: Antifungal activity against Aspergillus fumigatus TCC 90906 after 48 hrs by two fold serial dilution method; assay type: functional; conditions: TCC 90906, 48 h; method in brief: as §2
Fusarium oxysporum [15] = experiment: Antifungal activity against Fusarium oxysporum MYA3461 after 48 hrs by two fold serial dilution method; assay type: functional; conditions: MYA3461, 48 h; method in brief: as §2
Fusarium oxysporum [16] = experiment: Antifungal activity against Fusarium oxysporum 64530 after 48 hrs by two fold serial dilution method; assay type: functional; conditions: Fusarium oxysporum, 64530, 48 h; method in brief: as §2
[17] = Selectivity index, ratio of HC50 for New Zealand white rabbit RBC to MIC for Candida albicans ATCC 10231
Candida albicans [18] = experiment: Fungicidal activity against drug resistant Candida albicans DF2672R at 8 times MIC after 24 hrs by time kill assay relative to control; assay type: functional
Method in brief: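 Cells at 10^5–10^6 CFU/mL exposed to 1×, 2×, 4× or 8× MIC at 35 °C. Samples taken at 0.5, 1, 2, 4, 8 and 24 h, serially diluted in PBS and plated on SDA. CFU counted after 24 h at 35 °C; biological replicates.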

Candida albicans [19] = experiment: Antifungal activity against drug resistant Candida albicans DF2672R infected C57BL6 mouse cornea at 5% administered topically for every 20 mins during the first hour and every 1 hr during the next 6 hrs by serial dilution method; assay type: functional
Method in brief: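 C57BL6 mice aged 7–8 weeks (19–23 g), immunosuppressed with cyclophosphamide 100 mg/kg ip at 4 days and 1 day before infection and on day 1 after. Left cornea scratched under xylazine/ketamine, then 20 μL of ~5×10^7 CFU/mL yeast in PBS applied. Treatment started 1 day later; PBS served as control; four mice per group. Corneal fungal load counted by serial dilution plating on SDA.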

CC[C@H](C)C[C@H](C)CCCCCCCCC(=O)N[C@H]1C[C@@H](O)[C@@H](NCCN)NC(=O)[C@@H]2[C@@H](O)CCN2C(=O)[C@H]([C@H](O)CCN)NC(=O)[C@H]([C@H](O)[C@@H](O)c2ccc(O)cc2)NC(=O)[C@@H]2C[C@@H](O)CN2C(=O)[C@H]([C@@H](C)O)NC1=O [CASPOFUNGIN]
MIC (Candida albicans [1]): 0.1 µg/mL (≈ 0.0915 µM)
MIC (Candida albicans [2]): 0.2 µg/mL (≈ 0.183 µM)
MIC (Candida albicans [3]): 0.2 µg/mL (≈ 0.183 µM)
MIC (Candida albicans [4]): 0.1 µg/mL (≈ 0.0915 µM)
MIC (Candida albicans [5]): 0.2 µg/mL (≈ 0.183 µM)
MIC (Candida albicans [6]): 0.2 µg/mL (≈ 0.183 µM)
MIC (Fusarium solani [7]): > 50 µg/mL
MIC (Fusarium solani [8]): > 50 µg/mL
MIC (Fusarium solani [9]): > 50 µg/mL
MIC (Fusarium solani [10]): > 50 µg/mL
MIC (Aspergillus brasiliensis): > 50 µg/mL
MIC (Aspergillus flavus [11]): > 50 µg/mL
MIC (Aspergillus flavus [12]): > 50 µg/mL
MIC (Aspergillus fumigatus [13]): > 50 µg/mL
MIC (Aspergillus fumigatus [14]): > 50 µg/mL
MIC (Fusarium oxysporum [15]): > 50 µg/mL
MIC (Fusarium oxysporum [16]): > 50 µg/mL

C[C@@H]1C/C=C/C=C/C=C/C=C/[C@H](O[C@@H]2O[C@H](C)[C@@H](O)[C@H](N)[C@@H]2O)C[C@@H]2O[C@](O)(C[C@@H](O)C[C@H]3O[C@@H]3/C=C/C(=O)O1)C[C@H](O)[C@H]2C(=O)O [NATAMYCIN]
MIC (Candida albicans [1]): 6.25 µg/mL (≈ 9.39 µM)
MIC (Candida albicans [2]): 6.25 µg/mL (≈ 9.39 µM)
Selectivity Index [17]: 18.1
MIC (Candida albicans [3]): 6.25 µg/mL (≈ 9.39 µM)
MIC (Candida albicans [4]): 6.25 µg/mL (≈ 9.39 µM)
MIC (Candida albicans [5]): 6.25 µg/mL (≈ 9.39 µM)
MIC (Candida albicans [6]): 6.25 µg/mL (≈ 9.39 µM)
MIC (Fusarium solani [7]): 6.25 µg/mL (≈ 9.39 µM)
MIC (Fusarium solani [8]): 25 µg/mL (≈ 37.6 µM)
MIC (Fusarium solani [9]): 6.25 µg/mL (≈ 9.39 µM)
MIC (Fusarium solani [10]): 6.25 µg/mL (≈ 9.39 µM)
MIC (Aspergillus brasiliensis): 6.25 µg/mL (≈ 9.39 µM)
MIC (Aspergillus flavus [11]): > 50 µg/mL
MIC (Aspergillus flavus [12]): > 50 µg/mL
MIC (Aspergillus fumigatus [13]): 6.25 µg/mL (≈ 9.39 µM)
MIC (Aspergillus fumigatus [14]): 6.25 µg/mL (≈ 9.39 µM)
Activity (Candida albicans [18]): 99.9%
MIC (Fusarium oxysporum [15]): 3.13 µg/mL (≈ 4.7 µM)
MIC (Fusarium oxysporum [16]): 6.25 µg/mL (≈ 9.39 µM)
Activity (Candida albicans [19]): Active
